Test results: ChEMBL document CHEMBL4190374, “Structure-Function Evaluation of Imidazopyridine Derivatives Selective for δ-Subunit-Containing γ-Aminobutyric Acid Type A (GABAA) Receptors” (J Med Chem, 2018)

Tests used:
[1] = molecular target: T1, Gamma-aminobutyric acid receptor subunit alpha-1/beta-3/gamma-2 (Rattus norvegicus) (UniProt P18508+P62813+P63079); experiment: Displacement of [3H]EBOB from rat GABA-A receptor alpha1beta3gamma2 expressed in HEK293 cell membranes at 10 uM after 90 mins by liquid scintillation counting analysis relative to control
Summary of the method: (§1)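 Crude membranes from HEK 293 cells transiently Ca-phosphate-transfected with rat subunit cDNAs, harvested at 48 h. Membranes (150-200 µg protein) incubated with 3 nM [3H]EBOB in 50 mM Tris/citrate pH 7.3 plus 0.2 M NaCl. Compound up to 10 µM, final DMSO 0.1%, no GABA, 90 min at 21 °C. Bound radioligand collected by GF/C filtration and counted by scintillation.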

[2] = molecular target: Gamma-aminobutyric acid receptor subunit alpha-6/beta-2/delta (Rattus norvegicus) (UniProt P18506+P30191+P63138); experiment: Displacement of [3H]EBOB from rat GABA-A receptor alpha6beta2delta expressed in HEK293 cell membranes up to 10 uM after 90 mins by liquid scintillation counting analysis relative to control; summary of the method: as §1
Rattus norvegicus = organism: Rattus norvegicus; experiment: Selectivity ratio of IC50 for rat GABA-A receptor alpha6beta3gamma2 expressed in HEK293 cells to IC50 for rat GABA-A receptor alpha6beta3delta expressed in HEK293 cells; assay type: cell-based
[3] = molecular target: Gamma-aminobutyric acid receptor subunit alpha-1/beta-3 (Rattus norvegicus, UniProt P62813+P63079); experiment: Modulation of rat […] GABA-A receptor alpha1beta3 expressed in HEK293 cells in presence of GABA by patch-clamp assay; assay type: cell-based
Summary of the method: (§2)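 Whole-cell patch clamp on eGFP-co-transfected HEK 293 cells expressing rat subunits, recorded 48 h post-transfection. KCl/KOH-based pipette solution, pH 7.2. Rising compound concentrations up to 10 µM co-applied with the receptor-specific GABA EC20. Peak currents fitted to a logistic function giving EC50, Hill coefficient and % modulation, mean ± S.E. of n experiments.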

[4] = molecular target: Gamma-aminobutyric acid receptor subunit alpha-1/beta-3/delta (Rattus norvegicus, UniProt P18506+P62813+P63079); experiment: Modulation of rat […] GABA-A receptor alpha1beta3delta expressed in HEK293 cells in presence of GABA by patch-clamp assay; assay type: cell-based
Summary of the method: (§3)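 Rat GABA-A subunits were transiently co-transfected with eGFP into HEK293 cells on coverslips. Fluorescent cells were recorded by whole-cell patch clamp 48 h later; bath pH 7.4, KCl/KOH pipette pH 7.2. Compound was applied at increasing concentrations up to 10 µM with the receptor-specific GABA EC20. Peak currents were fitted logistically for EC50, Hill and % modulation, as mean ± S.E.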

[5] = molecular target: Gamma-aminobutyric acid receptor subunit alpha-4/beta-3 (Rattus norvegicus, UniProt P28471+P63079); experiment: Modulation of rat […] GABA-A receptor alpha4beta3 expressed in HEK293 cells in presence of GABA by patch-clamp assay; assay type: cell-based; summary of the method: as §3
[6] = molecular target: Gamma-aminobutyric acid receptor subunit alpha-6/beta-3 (Rattus norvegicus, UniProt P30191+P63079); experiment: Modulation of rat […] GABA-A receptor alpha6beta3 expressed in HEK293 cells in presence of GABA by patch-clamp assay; assay type: cell-based; summary of the method: as §3
[7] = molecular target: Gamma-aminobutyric acid receptor subunit alpha-1/beta-3 (Rattus norvegicus) (UniProt P62813+P63079); experiment: Modulation of rat […] GABA-A receptor alpha1beta3 expressed in HEK293 cells up to 10 uM in presence of GABA by patch-clamp assay relative to control; assay type: cell-based; summary of the method: as §2
[8] = molecular target: T1, Gamma-aminobutyric acid receptor subunit alpha-1/beta-3/gamma-2 (Rattus norvegicus); experiment: Modulation of rat […] GABA-A receptor alpha1beta3gamma2 expressed in HEK293 cells up to 10 uM in presence of GABA by patch-clamp assay relative to control; assay type: cell-based; summary of the method: as §3
[9] = molecular target: T2, Gamma-aminobutyric acid receptor subunit alpha-6/beta-3/gamma-2 (Rattus norvegicus) (UniProt P18508+P30191+P63079); experiment: Modulation of rat […] GABA-A receptor alpha6beta3gamma2 expressed in HEK293 cells up to 10 uM in presence of GABA by patch-clamp assay relative to control; assay type: cell-based; summary of the method: as §3
[10] = molecular target: Gamma-aminobutyric acid receptor subunit alpha-4/beta-3/delta (Rattus norvegicus) (UniProt P18506+P28471+P63079); experiment: Agonist activity at rat […] GABA-A receptor alpha4beta3delta expressed in HEK293 cells assessed as ratio of I0 to GABA Imax at 10 uM in absence of GABA by patch-clamp assay; assay type: cell-based
Summary of the method: (§4)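 Whole-cell patch clamp on single fluorescent HEK 293 cells 48 h after transient co-transfection with rat subunit cDNAs plus eGFP. Extracellular solution 135 mM NaCl, 5.3 mM KCl, 2 mM CaCl2, 2 mM MgSO4, 10 mM HEPES pH 7.4, perfused 3 mL/min. Compound at 10 µM without GABA. Current expressed relative to 1 mM GABA at the same receptor (I0/Imax GABA), mean ± S.D. of n experiments.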

[11] = molecular target: T2, Gamma-aminobutyric acid receptor subunit alpha-6/beta-3/gamma-2 (Rattus norvegicus); experiment: Agonist activity at rat […] GABA-A receptor alpha6beta3gamma2 expressed in HEK293 cells assessed as ratio of I0 to GABA Imax at 10 uM in absence of GABA by patch-clamp assay; assay type: cell-based; summary of the method: as §4
[12] = molecular target: T2, Gamma-aminobutyric acid receptor subunit alpha-6/beta-3/gamma-2 (Rattus norvegicus); experiment: (§5) Displacement of [3H]EBOB from rat GABA-A receptor alpha6beta3gamma2 expressed in HEK293 cell membranes after 90 mins in presence of GABA by liquid scintillation counting analysis
[13] = molecular target: Gamma-aminobutyric acid receptor subunit alpha-6/beta-3/gamma-2 (Rattus norvegicus, UniProt P18508+P30191+P63079); experiment: as §5
[14] = molecular target: Gamma-aminobutyric acid receptor subunit alpha-6/beta-3/delta (Rattus norvegicus) (UniProt P18506+P30191+P63079); experiment: (§6) Displacement of [3H]EBOB from rat GABA-A receptor alpha6beta3delta expressed in HEK293 cell membranes after 90 mins in presence of GABA by liquid scintillation counting analysis
[15] = molecular target: Gamma-aminobutyric acid receptor subunit alpha-6/beta-3/delta (Rattus norvegicus, UniProt P18506+P30191+P63079); experiment: as §6
[16] = molecular target: GABA-A receptor alpha6beta3delta (++); experiment: Modulation of rat eGFP-fused GABA-A receptor alpha6beta3delta expressed in HEK293 cells in presence of GABA by patch-clamp assay
[17] = test system: GABA-A receptor alpha6beta3delta (++); experiment: Modulation of rat eGFP-fused GABA-A receptor alpha6beta3delta expressed in HEK293 cells up to 10 uM in presence of GABA by patch-clamp assay relative to control

Gamma-aminobutyric acid receptor subunit alpha-6/beta-3/gamma-2, sequence (P18508 whole entry): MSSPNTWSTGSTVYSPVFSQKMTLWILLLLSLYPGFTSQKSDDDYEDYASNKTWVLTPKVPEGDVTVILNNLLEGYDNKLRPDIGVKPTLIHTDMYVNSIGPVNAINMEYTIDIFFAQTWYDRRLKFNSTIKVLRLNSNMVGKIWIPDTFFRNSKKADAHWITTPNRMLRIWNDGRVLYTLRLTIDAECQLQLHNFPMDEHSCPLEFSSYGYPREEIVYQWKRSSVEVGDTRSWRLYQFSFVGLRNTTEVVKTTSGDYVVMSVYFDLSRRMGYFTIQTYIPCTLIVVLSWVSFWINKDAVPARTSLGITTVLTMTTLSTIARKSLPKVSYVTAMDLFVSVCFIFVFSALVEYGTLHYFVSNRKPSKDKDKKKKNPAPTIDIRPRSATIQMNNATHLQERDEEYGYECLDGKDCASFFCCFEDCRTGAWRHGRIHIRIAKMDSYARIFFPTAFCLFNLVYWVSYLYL
Gamma-aminobutyric acid receptor subunit alpha-6/beta-3/gamma-2, sequence (P30191 whole entry): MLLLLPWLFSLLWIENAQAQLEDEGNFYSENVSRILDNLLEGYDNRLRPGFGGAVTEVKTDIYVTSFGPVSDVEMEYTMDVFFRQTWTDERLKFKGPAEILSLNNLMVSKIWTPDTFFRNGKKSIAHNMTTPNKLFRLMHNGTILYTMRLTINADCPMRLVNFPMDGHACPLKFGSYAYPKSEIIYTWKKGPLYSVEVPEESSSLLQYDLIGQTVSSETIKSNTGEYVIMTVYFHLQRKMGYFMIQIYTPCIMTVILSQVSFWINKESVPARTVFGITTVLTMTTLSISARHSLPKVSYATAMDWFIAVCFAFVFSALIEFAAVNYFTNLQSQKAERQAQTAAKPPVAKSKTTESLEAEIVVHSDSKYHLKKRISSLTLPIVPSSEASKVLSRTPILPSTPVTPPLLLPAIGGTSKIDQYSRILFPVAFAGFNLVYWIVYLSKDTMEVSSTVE
Gamma-aminobutyric acid receptor subunit alpha-6/beta-3/gamma-2, sequence (P63079 whole entry): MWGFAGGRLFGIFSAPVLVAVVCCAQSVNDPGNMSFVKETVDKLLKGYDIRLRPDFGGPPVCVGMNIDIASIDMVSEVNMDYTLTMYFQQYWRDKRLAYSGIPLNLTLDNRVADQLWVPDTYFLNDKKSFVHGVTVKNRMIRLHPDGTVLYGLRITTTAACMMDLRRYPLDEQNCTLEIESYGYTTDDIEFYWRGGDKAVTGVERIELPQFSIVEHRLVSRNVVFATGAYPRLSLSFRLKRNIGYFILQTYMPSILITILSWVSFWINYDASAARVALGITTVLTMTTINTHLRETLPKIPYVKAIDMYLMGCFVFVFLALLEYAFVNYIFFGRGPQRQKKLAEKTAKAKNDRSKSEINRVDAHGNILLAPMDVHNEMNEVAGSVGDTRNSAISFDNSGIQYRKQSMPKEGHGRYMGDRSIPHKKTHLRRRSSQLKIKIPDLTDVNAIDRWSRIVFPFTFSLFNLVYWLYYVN
Gamma-aminobutyric acid receptor subunit alpha-4/beta-3, sequence (P28471 whole entry): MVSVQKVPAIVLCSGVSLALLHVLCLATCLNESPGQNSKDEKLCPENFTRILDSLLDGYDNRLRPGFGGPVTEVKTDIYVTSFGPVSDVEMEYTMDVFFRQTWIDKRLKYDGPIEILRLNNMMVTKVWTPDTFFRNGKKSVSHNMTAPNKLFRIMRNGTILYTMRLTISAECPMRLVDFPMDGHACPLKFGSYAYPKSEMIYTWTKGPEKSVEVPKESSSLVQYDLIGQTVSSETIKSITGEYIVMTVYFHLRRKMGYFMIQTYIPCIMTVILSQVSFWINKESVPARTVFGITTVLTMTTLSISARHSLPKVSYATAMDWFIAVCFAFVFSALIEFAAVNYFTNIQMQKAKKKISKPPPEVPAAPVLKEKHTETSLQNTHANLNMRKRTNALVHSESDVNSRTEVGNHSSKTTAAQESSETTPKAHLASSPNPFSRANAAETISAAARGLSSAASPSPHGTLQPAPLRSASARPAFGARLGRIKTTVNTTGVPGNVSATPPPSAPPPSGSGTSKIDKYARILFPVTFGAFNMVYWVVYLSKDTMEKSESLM
Gamma-aminobutyric acid receptor subunit alpha-4/beta-3, sequence (P63079 whole entry): as the sequence (P63079 whole entry) above
Gamma-aminobutyric acid receptor subunit alpha-1/beta-3/delta, sequence (P18506 whole entry): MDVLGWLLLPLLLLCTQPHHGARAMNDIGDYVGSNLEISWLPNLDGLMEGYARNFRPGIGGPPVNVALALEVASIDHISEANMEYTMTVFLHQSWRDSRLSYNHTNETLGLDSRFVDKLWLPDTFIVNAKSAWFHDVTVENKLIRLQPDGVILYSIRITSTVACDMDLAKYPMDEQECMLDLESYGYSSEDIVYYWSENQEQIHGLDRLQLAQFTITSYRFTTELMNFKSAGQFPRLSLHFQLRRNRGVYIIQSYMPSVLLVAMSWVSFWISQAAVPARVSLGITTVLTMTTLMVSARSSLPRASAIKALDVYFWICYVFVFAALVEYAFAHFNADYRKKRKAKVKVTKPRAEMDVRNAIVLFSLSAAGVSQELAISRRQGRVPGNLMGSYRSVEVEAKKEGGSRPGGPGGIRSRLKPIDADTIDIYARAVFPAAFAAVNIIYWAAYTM
Gamma-aminobutyric acid receptor subunit alpha-1/beta-3/delta, sequence (P62813 whole entry): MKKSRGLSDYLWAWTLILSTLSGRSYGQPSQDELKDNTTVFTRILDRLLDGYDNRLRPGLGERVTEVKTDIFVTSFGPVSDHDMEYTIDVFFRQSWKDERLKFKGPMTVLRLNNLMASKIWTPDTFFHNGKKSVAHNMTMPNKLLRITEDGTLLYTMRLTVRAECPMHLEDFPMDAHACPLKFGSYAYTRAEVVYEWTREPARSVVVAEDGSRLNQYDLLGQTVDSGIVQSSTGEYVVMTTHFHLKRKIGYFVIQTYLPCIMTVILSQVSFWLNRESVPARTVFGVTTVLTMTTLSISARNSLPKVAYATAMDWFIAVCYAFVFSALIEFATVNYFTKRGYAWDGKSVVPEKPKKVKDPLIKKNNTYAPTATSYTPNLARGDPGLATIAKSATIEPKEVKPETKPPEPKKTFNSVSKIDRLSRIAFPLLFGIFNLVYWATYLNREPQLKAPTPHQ
Gamma-aminobutyric acid receptor subunit alpha-1/beta-3/delta, sequence (P63079 whole entry): as the sequence (P63079 whole entry) above
Gamma-aminobutyric acid receptor subunit alpha-6/beta-3/delta, sequence (P18506 whole entry, the tested form may be a part): as the sequence (P18506 whole entry) above
Gamma-aminobutyric acid receptor subunit alpha-6/beta-3/delta, sequence (P30191 whole entry, the tested form may be a part): as the sequence (P30191 whole entry) above
Gamma-aminobutyric acid receptor subunit alpha-6/beta-3/delta, sequence (P63079 whole entry, the tested form may be a part): as the sequence (P63079 whole entry) above
Gamma-aminobutyric acid receptor subunit alpha-6/beta-3, sequence (P30191 whole entry): as the sequence (P30191 whole entry) above
Gamma-aminobutyric acid receptor subunit alpha-6/beta-3, sequence (P63079 whole entry): as the sequence (P63079 whole entry) above
Gamma-aminobutyric acid receptor subunit alpha-1/beta-3, sequence (P62813 whole entry): as the sequence (P62813 whole entry) above
Gamma-aminobutyric acid receptor subunit alpha-1/beta-3, sequence (P63079 whole entry): as the sequence (P63079 whole entry) above

Imax [1]: 13%
Imax [2]: 82%
EC50 [3]: 100 nM
EC50 [4]: 100 nM
EC50 [5]: 60 nM
EC50 [6]: 170 nM
Activity [7]: 35%
Activity [8]: 139%
Activity [9]: 157%
Ratio [10]: 1.61
Ratio [11]: 1.12
Imax [12]: 93%
IC50 [13]: 1090 nM
Imax [14]: 88%
IC50 [15]: 370 nM
EC50 [16]: 130 nM
Activity [17]: 802%
Compound: O=C(Nc1c(-c2cccs2)nc2c(Br)cc(Br)cn12)c1ccc(Cl)cc1
Ratio IC50 (Rattus norvegicus): 3
